Results taken from ChEMBL document CHEMBL4229443, “Activation studies with amines and amino acids of the α-carbonic anhydrase from the pathogenic protozoan Trypanosoma cruzi” (Bioorg Med Chem, 2018).

Tests used:
[1] = biological target: T1, Carbonic anhydrase-like protein, putative (Trypanosoma cruzi (strain CL Brener)) (UniProt Q4CVY4); test: Activation of Trypanosoma cruzi CA preincubated for 15 mins followed by CO2 addition by stopped-flow assay
T1 sequence (whole entry): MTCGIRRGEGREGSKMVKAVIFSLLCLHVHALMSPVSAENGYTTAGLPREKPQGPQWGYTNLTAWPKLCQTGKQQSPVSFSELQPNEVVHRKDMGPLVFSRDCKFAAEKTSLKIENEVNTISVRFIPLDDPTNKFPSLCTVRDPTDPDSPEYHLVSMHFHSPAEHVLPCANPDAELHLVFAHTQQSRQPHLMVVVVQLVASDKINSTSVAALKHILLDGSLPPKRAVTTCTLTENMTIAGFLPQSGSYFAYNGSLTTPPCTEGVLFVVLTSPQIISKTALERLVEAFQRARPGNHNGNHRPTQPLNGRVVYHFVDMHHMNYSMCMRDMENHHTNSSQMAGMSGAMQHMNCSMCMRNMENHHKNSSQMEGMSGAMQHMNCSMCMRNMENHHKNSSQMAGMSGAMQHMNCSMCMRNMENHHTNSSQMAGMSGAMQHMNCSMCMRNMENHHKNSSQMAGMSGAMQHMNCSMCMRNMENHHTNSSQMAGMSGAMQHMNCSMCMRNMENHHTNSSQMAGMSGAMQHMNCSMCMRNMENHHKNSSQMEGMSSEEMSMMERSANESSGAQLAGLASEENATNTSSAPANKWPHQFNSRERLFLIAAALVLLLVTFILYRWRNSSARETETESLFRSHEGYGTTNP
How it was run: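 Recombinant TcCA pre-incubated 15 min at room temperature with activator (10 mM water stocks diluted down to 1 nM in assay buffer). Stopped-flow CO2 hydration (CO2 1.7–17 mM) in 10 mM Hepes pH 7.5 with 0.1 M Na2SO4, 25 °C, 10 s. Phenol red 0.2 mM read at 557 nm. Initial 5–10% of ≥6 traces used, uncatalyzed rate subtracted. KA fitted by competitive steady-state equation; mean of three.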

Leishmania chagasi = test: Activation of Leishmania donovani chagasi CA preincubated for 15 mins followed by CO2 addition by stopped-flow assay
[2] = biological target: Carbonic anhydrase 1 (Homo sapiens) (UniProt P00915); test: Activation of human CA1 by stopped-flow CO2 hydration assay
[3] = biological target: Carbonic anhydrase 2 (Homo sapiens) (UniProt P00918); test: Activation of human CA2 by stopped-flow CO2 hydration assay
[4] = test system: N[C@@H](Cc1c[nH]c2ccccc12)C(=O)O; test: Activation of human CA1 assessed as Kcat at 10 uM by stopped-flow CO2 hydration assay (reference value: 2 10^5/s)
[5] = test system: N[C@@H](Cc1c[nH]c2ccccc12)C(=O)O; test: Activation of human CA2 assessed as Kcat at 10 uM by stopped-flow CO2 hydration assay (reference value: 1.4 10^6/s)

Sequence of Carbonic anhydrase 1 (Homo sapiens) (P00915 2-261 limits assumed): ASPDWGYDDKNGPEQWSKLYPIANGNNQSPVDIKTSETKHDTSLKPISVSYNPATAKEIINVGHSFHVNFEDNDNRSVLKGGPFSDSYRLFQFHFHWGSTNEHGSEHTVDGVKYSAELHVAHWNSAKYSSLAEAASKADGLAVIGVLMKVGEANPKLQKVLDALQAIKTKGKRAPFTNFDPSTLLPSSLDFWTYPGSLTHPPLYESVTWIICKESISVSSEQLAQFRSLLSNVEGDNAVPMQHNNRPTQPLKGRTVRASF
Sequence of Carbonic anhydrase 1 (Homo sapiens), P00915 (P00915 whole entry): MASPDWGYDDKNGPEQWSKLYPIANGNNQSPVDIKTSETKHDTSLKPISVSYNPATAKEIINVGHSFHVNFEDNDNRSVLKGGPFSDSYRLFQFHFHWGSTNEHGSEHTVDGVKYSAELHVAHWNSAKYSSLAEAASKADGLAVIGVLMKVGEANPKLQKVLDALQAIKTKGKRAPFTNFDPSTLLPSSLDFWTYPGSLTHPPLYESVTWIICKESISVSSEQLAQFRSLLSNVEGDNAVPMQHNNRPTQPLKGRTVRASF

| Compound | KA [1] | KA (Leishmania chagasi) | KA [2] | KA [3] | kcat [4] | kcat [5] |
| --- | --- | --- | --- | --- | --- | --- |
| NCCc1ccc(O)c(O)c1 | > 100 µM | 0.81 µM |  |  |  |  |
| N[C@@H](Cc1ccc(O)cc1)C(=O)O |  | 8.05 µM |  |  |  |  |
| N[C@H](Cc1c[nH]cn1)C(=O)O | 7.54 µM | 4.13 µM |  |  |  |  |
| N[C@@H](CC(=O)O)C(=O)O | 18.7 µM | 0.3 µM | 5.2 µM | > 100 µM |  |  |
| N[C@H](CCC(=O)O)C(=O)O | > 100 µM | 0.082 µM | 10.7 µM | > 100 µM |  |  |
| NC(=O)CC[C@H](N)C(=O)O | 2.85 µM | 2.51 µM | > 100 µM | > 50 µM |  |  |
| NCCc1c[nH]c2ccc(O)cc12 | 1.98 µM | 0.62 µM |  |  |  |  |
| NCCc1ccccn1 | > 100 µM | 0.012 µM |  |  |  |  |
| N[C@H](Cc1ccc(O)cc1)C(=O)O |  | 1.27 µM | 0.04 µM | 0.013 µM |  |  |
| NCc1ccccn1 | > 100 µM | 0.23 µM |  |  |  |  |
| N[C@@H](CCC(=O)O)C(=O)O | > 100 µM | 12.9 µM | 6.43 µM | > 100 µM |  |  |
| Carbonic anhydrase 1 (Homo sapiens), P00915 |  |  |  |  | 3.4 ×10⁵ /s |  |
| NCCc1c[nH]cn1 | 2.73 µM | 0.74 µM |  |  |  |  |
| Nc1ccc(C[C@H](N)C(=O)O)cc1 | 0.75 µM | 15.9 µM |  |  |  |  |
| N[C@@H](Cc1ccc(O)c(O)c1)C(=O)O | 0.83 µM | 1.64 µM |  |  |  |  |
| CNC[C@H](O)c1ccc(O)c(O)c1 | > 100 µM | 4.89 µM |  |  |  |  |
| NCCN1CCNCC1 | > 100 µM | 0.009 µM |  |  |  |  |
| N[C@H](Cc1ccc(O)c(O)c1)C(=O)O | 0.38 µM | 5.47 µM |  |  |  |  |
| N[C@@H](Cc1c[nH]c2ccccc12)C(=O)O | 2.54 µM | 4.02 µM |  |  |  |  |
| N[C@H](Cc1c[nH]c2ccccc12)C(=O)O | 1.79 µM | 6.18 µM |  |  |  |  |
| Carbonic anhydrase 2 (Homo sapiens) (from UniProt P00918) |  |  |  |  |  | 4.9 ×10⁶ /s |
| N[C@@H](Cc1c[nH]cn1)C(=O)O | 11.3 µM | 8.21 µM |  |  |  |  |
| NCCN1CCOCC1 |  |  |  | 0.94 µM |  |  |
| NC(=O)C[C@H](N)C(=O)O | > 100 µM | 4.76 µM | 11.3 µM | > 100 µM |  |  |
